The record followed here is ChEMBL document CHEMBL1151726, “Interactions of antiviral indolo[2,3-b]quinoxaline derivatives with DNA” (2008).

In assay [1] the test system is Human betaherpesvirus 5. Put plainly: Antiviral activity against human cytomegalovirus. The class given is functional.
A short description of assay [2]: Ratio of binding constant K for 3 base pair binding site poly(dA-dT)2 DNA to binding constant K for calf thymus DNA.
Assay [3] deals with Nucleic Acid. Put plainly: Binding affinity to poly(dA-dT)2 DNA assessed as drug-DNA intercalation at 5 to 10 uM by emission spectra analysis. The class given is nucleic-acid assay. The essentials:
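Emission spectra recorded with and without poly(dA-dT)2 at 100 µM bases. Ligand at 10 µM (monomeric) or 5 µM (dimeric), room temperature, 10 mM phosphate pH 7.5, total Na+ 100 mM.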

For assay [4], the system named is DNA. The experiment in a line: Binding affinity to calf thymus DNA assessed as drug-DNA intercalation at 5 to 10 uM by absorption spectra analysis. The class given is nucleic-acid assay. To be noted: Bos taurus. The essentials:
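Ligands at 10 µM (monomeric) or 5 µM (dimeric) mixed 1:1 by volume with ct-DNA, 160 µM bases, in 10 mM phosphate pH 7.5, total Na+ 100 mM. Absorption spectra recorded at room temperature, several scans averaged.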

The nature of assay [5]: Ratio of binding constant K for poly(dA-dT)2 DNA to binding constant K for calf thymus DNA.
Assay [6] has as its system DNA. Put plainly: Binding affinity to calf thymus DNA assessed as drug-DNA intercalation at 5 to 10 uM by linear dichroism analysis. To be noted: Bos taurus. The class given is nucleic-acid assay. The essentials:
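Flow linear dichroism with calf thymus DNA at 160 µM bases, ligand 10 µM (monomeric) or 5 µM (dimeric), 10 mM phosphate pH 7.5, Na+ 100 mM, room temperature. Spectra taken over 200–650 nm and baseline-corrected by subtracting the non-oriented sample spectrum.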

A short description of assay [7]: Ratio of binding constant K for 2 base pair binding site poly(dA-dT)2 DNA to binding constant K for calf thymus DNA.
Assay [8] can be described thus: Ratio of binding constant K for 4 base pair binding site poly(dA-dT)2 DNA to binding constant K for calf thymus DNA.

The structures appear in SMILES notation. “And” between values parts separate entries of the source, which are not always exact repeats. Equal values may be shown once. The source made the active and inactive calls. The rule behind the calls is not given here.

For the compound `Cc1cc2nc3c4ccccc4n(CCN(C)C)c3nc2cc1C` [listing 1 of 2 here], the “inhibition (INH)” value in assay [1] is reported as 20%.

Regarding `C[N+](C)(CCC[N+](C)(C)CCn1c2ccccc2c2nc3ccccc3nc21)CCn1c2ccccc2c2nc3ccccc3nc21.[Br-].[Br-]`, the Ratio in assay [2] came out at 1.9. Also, the result in assay [3] and in assay [4] was Active. Besides, in assay [1], the “inhibition (INH)” value was found to be 100%.

Regarding `Cc1cc2nc3c4cc(N)ccc4n(CCN(C)C)c3nc2cc1C.Cl`, the Ratio in assay [5] stood at 1.7. In addition, the outcome in assay [3] and in assay [4] was Active. For the same compound, the “inhibition (INH)” value in assay [1] came out at 100%.

Regarding `Cc1cc2nc3c4ccccc4n(CCN(C)C)c3nc2cc1C.I`, the “inhibition (INH)” value in assay [1] stood at 100%.

As to `Cc1cc2nc3c4ccccc4n(CCN(C)C)c3nc2cc1C.Cl`, the “inhibition (INH)” value in assay [1] came to 100%.

Take `Nc1nc2c(ncn2COC(CO)CO)c(=O)[nH]1` [GANCICLOVIR]: the “inhibition (INH)” value in assay [1] was 30%.

For the compound `Cc1cc2nc3c4ccccc4n(CCN(C)C)c3nc2cc1C` [listing 2 of 2 here], the result in assay [3] and in assay [4] was Active. Besides, the result in assay [6] was inactive. In addition, in assay [7], the Ratio is 1.8 and 2.4.

As to `C[N+](C)(CCCCCC[N+](C)(C)CCn1c2ccccc2c2nc3ccccc3nc21)CCn1c2ccccc2c2nc3ccccc3nc21.[Br-].[Br-]`, in assay [8], the Ratio turned out to be 3. In addition, the result in assay [3] and in assay [4] was Active. In assay [1], the “inhibition (INH)” value is recorded as 100%.
